Compound activity deposited in PubChem BioAssay by several laboratories.
TPT1 inh: blocks Candida albicans tRNA 2'-phosphotransferase | 300,000 compounds, 0.81% hits | inhibition, % at 5 µM | AID 1962 | recombinant caTPT1, FP RNA substrate dephosphorylation;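 active means inhibition above the mean of all tested compounds plus 3 SD, set per screening campaign, cut at about 24% in these data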
CSN deneddyl inh: inhibitors of human CSN-mediated cullin deneddylation; Purified CSN, SCF-Nedd8-OG deneddylation, fluorescence polarization; 360,000 compounds, 0.38% hits; inhibition, % at 12.5 µM; Q92905;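 active means pattern-corrected inhibition above about 35%, with an unprinted fluorescence ratio check between 0.5 and 1.5, limit read from the data, passing the limit was not always enough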
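Detection – fluorescence polarization · System – HEK293T-derived human Csn5 enzyme · Controls – substrate-only high control, full reaction low control · Timing – 90 min, room temperature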
Rpn11 inh: Rpn11 (human) deubiquitinase inhibition | inhibition, % at 20 µM | O00487 | AID 588493 | human 26S proteasome, Ub4-pepOG fluorescence polarization; 20S core pre-blocked with epoxomicin | 360,000 compounds, 0.59% hits;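 active means inhibition at 20 µM, scaled to each plate's controls, above about 33%, limit read from the data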
HNF4A DNA FP: change in binding of human HNF4 alpha to DNA | HNF4a-FITC DNA binding, fluorescence polarization, 1 h | activity change, % at 10 µM | 360,000 compounds, 0.3% hits; in the data active means activity change above about 30%, passing the limit was not always enough
SENP1 FRET inh: blocks the human SENP1 SUMO protease catalytic domain; AID 624204; inhibition, % at 10 µM; recombinant SENP1 catalytic domain, CyPet-SUMO1-YPet FRET cleavage; Q9P0U3; 360,000 compounds, 0.21% hits;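 active means inhibition at least 30% at 10 µM, raw YFP signal under a set limit, fluorescence ratio 0.5 to 1.5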
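Controls: no-enzyme wells low, DMSO-plus-enzyme wells high control. Test system: human recombinant His6-tagged SENP1 catalytic domain enzyme. Reagent: SFCypet-SUMO1-SFYpet FRET protein substrate, 25 nM final. Doses: one dose per compound, 10 µM, 0.5% DMSO. Detection: FRET, CFP and YFP emission. Timing: 50 min reaction at room temperature.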
ATG4B inh: blocks human ATG4B protease cleavage of LC3 substrate; ATG4B cleavage of LC3-PLA2, NBD-HPC fluorescence, 1 h; AID 504462; 340,000 compounds, 0.51% hits; Q9Y4P1; inhibition, % at 8.33 µM
caTPT1 confirm: confirmation of Candida albicans TPT1 inhibitors. AID 2149. recombinant caTPT1, fluorescence polarization, RNase T1 coupled. inhibition, % at 5 µM. 2,400 compounds, 74% hits. shares compounds with TPT1 inh;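 active means inhibition above the primary screen limit, the mean inhibition of all tested compounds plus 3 SD, cut at about 25% in these data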
RNase T1 inh: blocks Aspergillus oryzae RNase T1, a TPT1 counter-screen; RNase T1 cleavage, fluorescence polarization, 1536-well; 2,400 compounds, 83% hits; inhibition, % at 5 µM; shares compounds with TPT1 inh;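 active means inhibition above the solvent-only control well mean plus 3 SD, limit set per screening run, cut at about 23% in these data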;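 further: inhibitors block cleavage so intact labeled substrate keeps polarization high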
Rpn11 confirm: Rpn11 inhibition confirmation, single concentration; shares compounds with Rpn11 inh; purified human 26S proteasome, Ub4-pepOG fluorescence polarization; proteasome pretreated with epoxomicin; inhibition, % at 20 µM; 1,900 compounds, 29% hits; AID 602318
MMP-2 counter: blocks human MMP-2, flagging nonselective RPN11 hits | shares compounds with Rpn11 inh | recombinant MMP-2, FRET peptide cleavage fluorescence | inhibition, % at 20 µM | 1,900 compounds, 4% hits;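 further: human MMP-2 activated beforehand with APMA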
Thrombin inh: counter-screen for RPN11 inhibitors: inhibition of bovine thrombin; shares compounds with Rpn11 inh; bovine thrombin cleavage of Ub4-pepOG, fluorescence polarization; inhibition, % at 20 µM; 1,900 compounds, 13% hits;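 active means mean inhibition at least 40% at 20 µM, or signal 3 deviations below plate average, so some actives read negative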
Target sequence (P00735 whole entry, looked up): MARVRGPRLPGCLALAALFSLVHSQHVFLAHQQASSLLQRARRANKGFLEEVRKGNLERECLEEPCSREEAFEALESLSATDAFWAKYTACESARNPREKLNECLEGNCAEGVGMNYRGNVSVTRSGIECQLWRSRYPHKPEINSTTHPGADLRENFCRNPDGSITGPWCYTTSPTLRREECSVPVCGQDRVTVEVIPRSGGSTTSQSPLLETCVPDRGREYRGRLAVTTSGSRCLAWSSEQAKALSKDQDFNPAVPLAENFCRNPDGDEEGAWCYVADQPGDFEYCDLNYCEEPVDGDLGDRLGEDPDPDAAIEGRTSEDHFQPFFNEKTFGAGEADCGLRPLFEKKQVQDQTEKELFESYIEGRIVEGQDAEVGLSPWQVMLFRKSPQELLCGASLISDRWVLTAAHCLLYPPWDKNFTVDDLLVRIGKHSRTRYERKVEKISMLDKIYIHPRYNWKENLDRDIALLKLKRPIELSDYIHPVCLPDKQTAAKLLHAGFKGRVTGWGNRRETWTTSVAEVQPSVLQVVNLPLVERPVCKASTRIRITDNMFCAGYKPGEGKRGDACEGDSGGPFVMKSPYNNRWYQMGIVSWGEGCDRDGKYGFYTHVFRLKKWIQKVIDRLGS
Large screens that a line does not name were inactive (follow-up assays come after a bar, where shown). Rows were chosen to be rich in hits. Some 2% of all compounds tested hit in one or more screens of this group. Unless noted, no stated cut-off is given here; in the data, active means inhibition above about 40%; inactive means the rest.

Cc1cc(N2CCCC2)ccc1/C=C1/C(=O)N(C)C(=S)N1C	TPT1 inh 73, Rpn11 inh 43, SENP1 FRET inh 66 | caTPT1 confirm 67 | RNase T1 inh 76 | Rpn11 confirm inactive | MMP-2 counter inactive | Thrombin inh inactive
Cc1ccc(NC(=O)CSc2nnnn2C)cc1S(=O)(=O)N1CCCCC1	none (no result: TPT1 inh, ATG4B inh)
CCN1CCc2c(sc(NC(=O)c3ccc(S(=O)(=O)N(CC)c4ccccc4)cc3)c2C(N)=O)C1	TPT1 inh 97, Rpn11 inh 58 | caTPT1 confirm 103 | RNase T1 inh 107 | Rpn11 confirm 76 | MMP-2 counter inactive | Thrombin inh inactive
Cn1c(=O)c2c(ncn2CC(=O)OCC(=O)c2ccc(OC(F)F)cc2OC(F)F)n(C)c1=O	none (no result: TPT1 inh, ATG4B inh)
COc1cc(/C=C2/C(=O)NN(c3ccc(Cl)cc3)C2=O)cc(OC)c1O	TPT1 inh 97, Rpn11 inh 63 | caTPT1 confirm 151 | RNase T1 inh 154 | Rpn11 confirm 62 | MMP-2 counter inactive | Thrombin inh 54
CCOC(=O)CSc1nc(C(C)(C)C)cc(C(F)(F)F)c1C#N	none
COc1cc(/C=C(\C#N)C(=O)N2CCc3ccccc32)ccc1O	TPT1 inh 36, Rpn11 inh 81 | caTPT1 confirm 71 | RNase T1 inh 76 | Rpn11 confirm inactive | MMP-2 counter inactive | Thrombin inh inactive
COc1ccccc1N(C)S(=O)(=O)c1ccc(C(=O)N(C)Cc2ccc(OC(F)F)cc2)cc1	none (no result: TPT1 inh)
C=CC[n+]1c(-c2ccc(OC)c(OC)c2)csc1NNC(=O)Nc1ccccc1	TPT1 inh 25, Rpn11 inh 52 | caTPT1 confirm inactive | RNase T1 inh inactive | Rpn11 confirm inactive | MMP-2 counter 48 | Thrombin inh inactive
Cc1cccc(NCC(=O)NNC(=S)Nc2ccccc2)c1	none
COc1cc(/C=C2\C(=O)NN(c3ccc(C)cc3)C2=O)cc([N+](=O)[O-])c1O	none
Cc1cccc(NC(=S)N2CCN(S(C)(=O)=O)CC2)c1	none
CCN1CCc2c(sc(NC(=O)c3ccc(S(=O)(=O)N4CCOCC4)cc3)c2C(N)=O)C1	none
C#CCN1C(=O)S/C(=C/c2cc(C)n(CC)c2C)C1=O	none
N#C/C(=C\c1ccc(O)c(O)c1)C(=O)N1CCc2ccccc21	TPT1 inh 36, Rpn11 inh 65 | caTPT1 confirm 46 | RNase T1 inh 51 | Rpn11 confirm 70 | MMP-2 counter inactive | Thrombin inh inactive
CCC(C)(C)C1CCC2(CC1)NC(=O)N(CC(=O)N(C)CCOc1ccc(Cl)cc1)C2=O (stereo not given)	none (no result: TPT1 inh)
COc1cc(/C=C(\C#N)C(=O)Nc2ccc3c(c2)OCCO3)ccc1O	TPT1 inh 57, Rpn11 inh 56 | caTPT1 confirm 71 | RNase T1 inh 77 | Rpn11 confirm inactive | MMP-2 counter inactive | Thrombin inh inactive
COc1cc(/C=C2/C(=O)NN(c3ccccc3)C2=O)cc(Br)c1O	TPT1 inh 54, Rpn11 inh 48 | caTPT1 confirm 84 | RNase T1 inh 103 | Rpn11 confirm 55 | MMP-2 counter inactive | Thrombin inh 52
Cc1nnc(N2CCC(C(=O)NC3CCC(C)CC3)CC2)c2nn(-c3ccc(Cl)cc3)c(C)c12 (stereo not given)	none
COc1cccc(C(=O)N2CCC[C@H]2C(=O)N2CCC[C@H]2C(=O)N(C)Cc2ccccc2)c1	none (no result: TPT1 inh, Rpn11 inh, ATG4B inh)
